Experimental data: ChEMBL document CHEMBL4837261, “Optimization of TopoIV Potency, ADMET Properties, and hERG Inhibition of 5-Amino-1,3-dioxane-Linked Novel Bacterial Topoisomerase Inhibitors: Identification of a Lead with In Vivo Efficacy against MRSA” (J Med Chem, 2021)
pIC50: −log10 of the molar value. ≈ marks a conversion by molar mass, not a printed value.

Legend:
Streptococcus pneumoniae = test: Antibacterial activity against Streptococcus pneumoniae by CLSI method; type: functional
Staphylococcus aureus [1] = test: Selectivity index, ratio of IC50 for inhibition of Staphylococcus aureus topoisomerase IV decatenation activity to IC50 for inhibition of Staphylococcus aureus DNA gyrase supercoiling activity
Procedure, shortened: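 Both IC50s were measured in gel-based assays with S. aureus enzymes: supercoiling inhibition for DNA gyrase and decatenation inhibition for TopoIV. The ratio is TopoIV IC50 divided by gyrase IC50.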

Topoisomerase IV = Topoisomerase IV (Staphylococcus aureus, UniProt P0C1S7+P0C1U9); test: Inhibition of Staphylococcus aureus topoisomerase IV decatenation activity using kDNA as substrate by ethidium bromide/bromophenol blue staining based agarose gel electrophoresis analysis; type: protein-complex assay
Enterococcus sp. = test: Antibacterial activity against Enterococcus sp. by CLSI method; type: functional
DNA gyrase [2] = molecular target: DNA gyrase (Staphylococcus aureus, UniProt P0A0K8+P20831, D83N); test: Inhibition of Staphylococcus aureus DNA Gyrase D83N mutant assessed as reduction in supercoiling pBR322 DNA by measuring relaxation by bromophenol blue staining based TAE gel method
Staphylococcus aureus [3] = test: Antibacterial activity against Staphylococcus aureus 3527 by CLSI method; type: functional
Acinetobacter baumannii = test: Antibacterial activity against Acinetobacter baumannii by CLSI method; type: functional
Staphylococcus aureus [4] = test: Antibacterial activity against Staphylococcus aureus ATCC 29213 by CLSI method; type: functional
Staphylococcus aureus [5] = test: Antibacterial activity against cystic fibrosis isolate Staphylococcus aureus by CLSI method; type: functional
Staphylococcus aureus [6] = test: Selectivity ratio of IC50 for inhibition of Staphylococcus aureus Gyrase D83N mutant to IC50 for inhibition of Staphylococcus aureus Gyrase
Procedure, shortened: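 Ratio of two IC50s: the IC50 from the D83N mutant gyrase supercoiling assay (commercial kit) divided by the IC50 from the gel-based wild-type S. aureus gyrase supercoiling assay.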

Staphylococcus aureus [7] = test: Antibacterial activity against Staphylococcus aureus by CLSI method; type: functional
Procedure, shortened: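 MICs were determined by broth microdilution per CLSI guidelines, in triplicate at minimum. Strains were S. aureus ATCC 29213, MRSA USA300 and a cystic fibrosis respiratory isolate, and ranges are given where seen.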

Staphylococcus aureus [8] = test: Antibacterial activity against methicillin-resistant Staphylococcus aureus USA300 by CLSI method; type: functional
Staphylococcus aureus [9] = test: Antibacterial activity against Staphylococcus aureus harbouring GyrA D83N mutant by CLSI method; type: functional
DNA gyrase [10] = molecular target: DNA gyrase (Staphylococcus aureus, UniProt P0A0K8+P20831); test: Inhibition of Staphylococcus aureus Gyrase supercoiling activity assessed as reduction in supercoiling pBR322 DNA by measuring relaxation by bromophenol blue staining based TAE gel method; type: protein-complex assay
[11] = Growth inhibition of human K/VP.5 cells incubated for 48 hrs by NBTI cell counting analysis; type: functional; conditions: K562, 48 h

## COc1ccc2ncc(F)c(C[C@H](O)[C@H]3OC[C@H](NCc4cc5c(nn4)OCCS5)CO3)c2c1
Streptococcus pneumoniae
  MIC50: 1 µg/mL (≈ 2.05 µM)
Staphylococcus aureus [1]
  Ratio IC50: 87
Topoisomerase IV
  pIC50: 5.32
Enterococcus sp.
  MIC50: 0.25 µg/mL (≈ 0.512 µM)
DNA gyrase [2]
  pIC50: 4.72
Staphylococcus aureus [3]
  MIC: 0.5 µg/mL (≈ 1.02 µM)
Acinetobacter baumannii
  MIC50: > 64 µg/mL
Staphylococcus aureus [4]
  MIC: 0.25 µg/mL (≈ 0.512 µM)
Staphylococcus aureus [5]
  MIC: 0.25 µg/mL (≈ 0.512 µM)
Staphylococcus aureus [6]
  Ratio IC50: 336
Staphylococcus aureus [7]
  MIC50: 0.5 µg/mL (≈ 1.02 µM)
Staphylococcus aureus [8]
  MIC: 0.5 µg/mL (≈ 1.02 µM)
Staphylococcus aureus [9]
  MIC: 8 µg/mL (≈ 16.4 µM)
DNA gyrase [10]
  pIC50: 7.25

## COc1ccc2ncc(F)c(C(O)C[C@H]3OC[C@H](NCc4ccc(Cl)c(Cl)c4)CO3)c2n1 (mixture of isomers)
Staphylococcus aureus [1]
  Ratio IC50: 2.7
Topoisomerase IV
  pIC50: 6.22
Staphylococcus aureus [3]
  MIC: ≤ 0.25 µg/mL
Staphylococcus aureus [4]
  MIC: 0.125 µg/mL (≈ 0.259 µM)
Staphylococcus aureus [5]
  MIC: 0.25 µg/mL (≈ 0.518 µM)
Staphylococcus aureus [8]
  MIC: 0.25 µg/mL (≈ 0.518 µM)
Staphylococcus aureus [9]
  MIC: 4 µg/mL (≈ 8.29 µM)
DNA gyrase [10]
  pIC50: 6.66

## COc1ccc2ncc(F)c(C[C@H](O)[C@H]3OC[C@H](NCc4cc5c(cn4)OCCO5)CO3)c2c1
Streptococcus pneumoniae
  MIC50: 2 µg/mL (≈ 4.24 µM)
Staphylococcus aureus [1]
  Ratio IC50: 136
Topoisomerase IV
  pIC50: 5.24
Enterococcus sp.
  MIC50: 0.12 µg/mL (≈ 0.255 µM)
Staphylococcus aureus [3]
  MIC: 0.5 µg/mL (≈ 1.06 µM)
Acinetobacter baumannii
  MIC50: 64 µg/mL (≈ 136 µM)
Staphylococcus aureus [4]
  MIC: 0.25 µg/mL (≈ 0.53 µM)
Staphylococcus aureus [5]
  MIC: 0.5 µg/mL (≈ 1.06 µM)
Staphylococcus aureus [7]
  MIC50: 0.25 µg/mL (≈ 0.53 µM)
Staphylococcus aureus [8]
  MIC: 0.5 µg/mL (≈ 1.06 µM)
Staphylococcus aureus [9]
  MIC: > 8 µg/mL
DNA gyrase [10]
  pIC50: 7.38

## COc1ccc2ncc(F)c(C[C@H](O)[C@H]3OC[C@H](NCc4ccc5c(c4)OCCO5)CO3)c2c1
Streptococcus pneumoniae
  MIC50: 1 µg/mL (≈ 2.13 µM)
Staphylococcus aureus [1]
  Ratio IC50: 73
Topoisomerase IV
  pIC50: 5.64
Enterococcus sp.
  MIC50: 0.06 µg/mL (≈ 0.128 µM)
DNA gyrase [2]
  pIC50: 5.66
Staphylococcus aureus [3]
  MIC: 0.125 µg/mL (≈ 0.266 µM)
Acinetobacter baumannii
  MIC50: 64 µg/mL (≈ 136 µM)
Staphylococcus aureus [4]
  MIC: 0.125 µg/mL (≈ 0.266 µM)
Staphylococcus aureus [5]
  MIC: 0.25 µg/mL (≈ 0.531 µM)
Staphylococcus aureus [6]
  Ratio IC50: 72
Staphylococcus aureus [7]
  MIC50: 0.06 µg/mL (≈ 0.128 µM)
Staphylococcus aureus [8]
  MIC: 0.125 µg/mL (≈ 0.266 µM)
Staphylococcus aureus [9]
  MIC: 4 µg/mL (≈ 8.5 µM)
DNA gyrase [10]
  pIC50: 7.51

## COc1ccc2ccc(F)c(C[C@H](O)[C@H]3OC[C@H](NCc4cc5c(cn4)OCCO5)CO3)c2n1
Staphylococcus aureus [1]
  Ratio IC50: 67
Topoisomerase IV
  pIC50: 6.06
Staphylococcus aureus [3]
  MIC: 0.125 µg/mL (≈ 0.265 µM)
Staphylococcus aureus [4]
  MIC: 0.125 µg/mL (≈ 0.265 µM)
Staphylococcus aureus [5]
  MIC: 0.125 µg/mL (≈ 0.265 µM)
Staphylococcus aureus [8]
  MIC: 0.25 µg/mL (≈ 0.53 µM)
Staphylococcus aureus [9]
  MIC: 2 µg/mL (≈ 4.24 µM)
DNA gyrase [10]
  pIC50: 7.89

## COc1ccc2ncc(F)c(C[C@H](O)[C@H]3OC[C@H](NCc4cnc5c(n4)OCCO5)CO3)c2n1
Staphylococcus aureus [1]
  Ratio IC50: 52
Topoisomerase IV
  pIC50: 4.72
DNA gyrase [2]
  pIC50: 4.54
Staphylococcus aureus [3]
  MIC: 1 µg/mL (≈ 2.11 µM)
Staphylococcus aureus [4]
  MIC: 0.25 µg/mL (≈ 0.528 µM)
Staphylococcus aureus [5]
  MIC: 0.125 µg/mL (≈ 0.264 µM)
Staphylococcus aureus [6]
  Ratio IC50: 80
Staphylococcus aureus [8]
  MIC: 1 µg/mL (≈ 2.11 µM)
Staphylococcus aureus [9]
  MIC: 8 µg/mL (≈ 16.9 µM)
DNA gyrase [10]
  pIC50: 6.44

## COc1ccc2ncc(F)c(C[C@H](O)[C@H]3OC[C@H](NCc4cc5c(nn4)OCCO5)CO3)c2c1
Staphylococcus aureus [1]
  Ratio IC50: 10
Topoisomerase IV
  pIC50: 5.07
DNA gyrase [2]
  pIC50: 4.29
Staphylococcus aureus [3]
  MIC: 2 µg/mL (≈ 4.23 µM)
Staphylococcus aureus [4]
  MIC: 1 µg/mL (≈ 2.12 µM)
Staphylococcus aureus [5]
  MIC: 0.5 µg/mL (≈ 1.06 µM)
Staphylococcus aureus [6]
  Ratio IC50: 60
Staphylococcus aureus [8]
  MIC: 2 µg/mL (≈ 4.23 µM)
Staphylococcus aureus [9]
  MIC: 16 µg/mL (≈ 33.9 µM)
DNA gyrase [10]
  pIC50: 6.08

## COc1ccc2ncc(F)c(C(O)C[C@H]3OC[C@H](NCc4cc5c(cn4)OCCO5)CO3)c2n1 (mixture of isomers)
Topoisomerase IV
  pIC50: 5.06
Staphylococcus aureus [3]
  MIC: 1 µg/mL (≈ 2.12 µM)
Staphylococcus aureus [4]
  MIC: 0.5 µg/mL (≈ 1.06 µM)
Staphylococcus aureus [8]
  MIC: 1 µg/mL (≈ 2.12 µM)
Staphylococcus aureus [9]
  MIC: 16 µg/mL (≈ 33.9 µM)
[11]
  pIC50: 3.63
DNA gyrase [10]
  pIC50: 6.80

## COc1ccc2ncc(F)c(C[C@H](O)[C@H]3OC[C@H](NCc4ccc(Cl)c(Cl)c4)CO3)c2c1
Staphylococcus aureus [1]
  Ratio IC50: 24
Topoisomerase IV
  pIC50: 5.89
Staphylococcus aureus [3]
  MIC: 0.25 µg/mL (≈ 0.519 µM)
Staphylococcus aureus [4]
  MIC: 0.125 µg/mL (≈ 0.26 µM)
Staphylococcus aureus [5]
  MIC: 0.5 µg/mL (≈ 1.04 µM)
Staphylococcus aureus [8]
  MIC: 0.25 µg/mL (≈ 0.519 µM)
Staphylococcus aureus [9]
  MIC: 4 µg/mL (≈ 8.31 µM)
DNA gyrase [10]
  pIC50: 7.25

## COc1ccc2ncc(F)c(C[C@H](O)[C@H]3OC[C@H](NCc4ccc(C)cc4)CO3)c2n1
Topoisomerase IV
  pIC50: 5.57
DNA gyrase [2]
  pIC50: 5.19
Staphylococcus aureus [3]
  MIC: ≤ 0.25 µg/mL
Staphylococcus aureus [4]
  MIC: 0.125 µg/mL (≈ 0.292 µM)
Staphylococcus aureus [5]
  MIC: 0.25 µg/mL (≈ 0.585 µM)
Staphylococcus aureus [8]
  MIC: ≤ 0.25 µg/mL
Staphylococcus aureus [9]
  MIC: 8 µg/mL (≈ 18.7 µM)
[11]
  pIC50: 4.33
DNA gyrase [10]
  pIC50: 6.80

## COc1ccc2ccc(F)c(C[C@H](O)[C@H]3OC[C@H](NCc4ccc5c(n4)NC(=O)CO5)CO3)c2n1
Topoisomerase IV
  pIC50: 6.00
DNA gyrase [2]
  pIC50: 4.16
Staphylococcus aureus [3]
  MIC: 0.25 µg/mL (≈ 0.516 µM)
Staphylococcus aureus [4]
  MIC: 0.25 µg/mL (≈ 0.516 µM)
Staphylococcus aureus [5]
  MIC: 0.5 µg/mL (≈ 1.03 µM)
Staphylococcus aureus [8]
  MIC: 0.25 µg/mL (≈ 0.516 µM)
Staphylococcus aureus [9]
  MIC: 2 µg/mL (≈ 4.13 µM)
[11]
  pIC50: < 4.30
DNA gyrase [10]
  pIC50: 7.02

## COc1ccc2ncc(F)c(C[C@H](O)[C@H]3OC[C@H](NCc4cc5c(nn4)OCCO5)CO3)c2n1
Topoisomerase IV
  pIC50: 5.32
DNA gyrase [2]
  pIC50: 4.33
Staphylococcus aureus [3]
  MIC: 0.25 µg/mL (≈ 0.528 µM)
Staphylococcus aureus [4]
  MIC: 0.125 µg/mL (≈ 0.264 µM)
Staphylococcus aureus [5]
  MIC: 0.25 µg/mL (≈ 0.528 µM)
Staphylococcus aureus [8]
  MIC: 0.25 µg/mL (≈ 0.528 µM)
Staphylococcus aureus [9]
  MIC: 2 µg/mL (≈ 4.22 µM)
[11]
  pIC50: < 3.70
DNA gyrase [10]
  pIC50: 4.49

## COc1ccc2ncc(F)c(C[C@H](O)[C@H]3OC[C@H](NCc4cc5c(cn4)OCO5)CO3)c2n1
Staphylococcus aureus [1]
  Ratio IC50: 22
Topoisomerase IV
  pIC50: 4.74
DNA gyrase [2]
  pIC50: 4.14
Staphylococcus aureus [3]
  MIC: 1 µg/mL (≈ 2.18 µM)
Staphylococcus aureus [4]
  MIC: 0.5 µg/mL (≈ 1.09 µM)
Staphylococcus aureus [5]
  MIC: 0.5 µg/mL (≈ 1.09 µM)
Staphylococcus aureus [6]
  Ratio IC50: 86
Staphylococcus aureus [8]
  MIC: 1 µg/mL (≈ 2.18 µM)
Staphylococcus aureus [9]
  MIC: > 8 µg/mL
DNA gyrase [10]
  pIC50: 6.07
